High-throughput results from PubChem.
ABCG2 block – inhibitors of human ABCG2 transporter, ABCB1 counter-screen. IgMXP3 cells, JC-1 efflux, flow cytometry. inhibition, % at 6.6 µM. hit rate 0.1% among 190,000;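 active = inhibition above 80%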;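 also: 0% = DMSO and 100% = nicardipine control wells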
Target sequence (Q9UNQ0 whole entry, looked up): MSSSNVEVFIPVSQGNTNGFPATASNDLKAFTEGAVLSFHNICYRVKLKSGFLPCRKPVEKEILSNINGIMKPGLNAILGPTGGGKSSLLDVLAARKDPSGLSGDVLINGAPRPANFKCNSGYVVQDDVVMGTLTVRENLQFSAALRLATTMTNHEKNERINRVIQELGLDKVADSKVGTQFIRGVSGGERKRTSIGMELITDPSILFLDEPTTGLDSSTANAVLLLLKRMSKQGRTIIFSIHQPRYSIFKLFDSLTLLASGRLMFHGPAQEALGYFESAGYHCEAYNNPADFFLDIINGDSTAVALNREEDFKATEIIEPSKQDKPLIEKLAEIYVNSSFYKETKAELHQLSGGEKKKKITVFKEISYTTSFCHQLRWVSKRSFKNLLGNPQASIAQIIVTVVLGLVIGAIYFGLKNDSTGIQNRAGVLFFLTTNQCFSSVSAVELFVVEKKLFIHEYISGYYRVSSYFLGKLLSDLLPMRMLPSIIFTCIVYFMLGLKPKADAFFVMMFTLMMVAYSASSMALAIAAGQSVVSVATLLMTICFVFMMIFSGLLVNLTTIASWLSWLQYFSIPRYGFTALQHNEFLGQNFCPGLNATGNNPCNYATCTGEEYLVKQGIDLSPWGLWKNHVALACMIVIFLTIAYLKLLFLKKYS
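Incubation: cells with compound and JC-1, 10 min at 25 °C, rotating, no wash / Test system: IgMXP3 (ABCG2) plus far-red-tagged CCRF-Adr (ABCB1) cells / Compound dosing: one concentration, 6.6 µM final / Also added: JC-1 fluorescent substrate / Evaluation: efflux inhibition in percent versus controls / Detection: flow cytometry, 530 nm JC-1 signal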
Calb biofilm kill – mixture kills Candida albicans biofilm cells; C. albicans biofilm persisters + clotrimazole, fluorescence viability; primary screen in compound mixtures of four per well; inhibition, % at 7.6 µM; hit rate 0.02% among 120,000; AID 1242;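 active = inhibition above 30.3% in the primary screen of four-compound pools, then above 30% when the compound was retested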;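 also: compounds exposed to preformed 24 h biofilms for 48 h; 0% = untreated biofilm control and 100% = clotrimazole plus chlorhexidine kill blank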
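Incubation: 24 h biofilm formation, then 48 h compound exposure, 37 °C | Material: C. albicans biofilms | Buffer or medium: RPMI/MOPS medium, pH 7.0 | Measured by: 2-h Alamar Blue fluorescence, 535/590 nm excitation/emission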
ABCB1 inh – blocks JC-1 efflux by human ABCB1 transporter; P08183; CCRF-Adr cells, flow cytometry; inhibition, % at 6.6 µM; hit rate 0.067% among 190,000; AID 1326; in the data active = inhibition above about 40%;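 also: 0% = vehicle and 100% = reference inhibitor; higher value means more JC-1 retained so stronger ABCB1 efflux block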
zfTRPN1 agonist – agonists of zebrafish TRPN1 channel; activation, % at 3 µM; hit rate 0.18% among 220,000; AID 1424; HEK293 zebrafish TRPN1-YFP, Fluo-8 calcium fluorescence; 100% = response to 87 µM carbachol;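 active = activation above its plate's cutoff, the mean activation of test wells on that plate plus 3 SD, cut at about 19% in these data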;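 also: 0% = DMSO alone and 100% = 87 µM carbachol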
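Material – zebrafish TRPN1-YFP in HEK293 cells · Doses – 3 µM single point · Schedule – dye 1 h 37 °C plus 30 min RT · Signal – Fluo-8 calcium fluorescence, excitation 470-495 nm, emission 515-575 nm · Read-out – % activation versus carbachol response · Control set – carbachol high, DMSO low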
ROMK primary – human ROMK K+ channel modulation, primary screen; P48048; Tet-inducible ROMK, thallium flux fluorescence; actives lie on both sides; B-score at 10 µM; hit rate 2% among 130,000; AID 1918;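 active = signal ratio slope over the read window, or its plate-corrected B-score, at least 3 SD from the plate mean, either direction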;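 also: B-score of the F/F0 ratio slope over 7 to 12 s after thallium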
TRPML3 agonist – activates the human TRPML3 channel; hit rate 0.29% among 220,000; AID 1448; HEK293 TRPML3-YFP, Fluo-8 calcium fluorescence; 100% = the carbachol control signal; activation, % at 3 µM; Q8TDD5;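 active = activation above its plate's cutoff, the mean activation of the plate's test wells plus 3 SD, cut at about 12% in these data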;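 also: 0% = DMSO only wells and 100% = carbachol wells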
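system = HEK293 cells stably carrying human TRPML3-YFP | doses = one concentration, 3 µM nominal, 0.3% DMSO | timing = dye loading 1 h 37 °C then 30 min ambient, 125 s read | detection = Fluo-8 calcium dye fluorescence, ex 470-495, em 515-575 nm | benchmarks = high control carbachol 87 µM, low control DMSO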
ROMK retest – confirmation of human ROMK potassium channel modulators. hit rate 54% among 3,000. AID 1917. shares compounds with ROMK primary. ROMK thallium flux, fluorescence ratio; stronger effect = lower value. normalized thallium flux (F/F0 slope) at 10 µM;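 active = Flux at 10 µM at least 3 SD below or above vehicle control mean in one or both replicates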
* hit, by the source's call. The full list was thinned out, with hits kept by preference.

Results for O=C(N/C=C/n1cnc2cc(C(F)(F)F)ccc21)c1ccccc1F ?
ABCG2 block: 9; Calb biofilm kill: 19; ABCB1 inh: 0; zfTRPN1 agonist: 0; ROMK primary: -0.013; TRPML3 agonist: 0

How did CN(CC(=O)NC1CCCc2ccccc21)C1CCCCC1 (centres undefined) do in these assays?
ABCG2 block: -1; Calb biofilm kill: 10; ABCB1 inh: 1; zfTRPN1 agonist: -1; ROMK primary: -0.87; TRPML3 agonist: 1

Results for COC(=O)c1ccc(NC(=S)NNC(=O)c2ccccc2)cc1 ?
ABCG2 block: -2; Calb biofilm kill: 60; ABCB1 inh: -1; zfTRPN1 agonist: 0; ROMK primary: 0.94*; TRPML3 agonist: 1; ROMK retest: 0.082

What do the screens show for `Cc1nc2nc(-c3cccs3)cn2nc1C`?
ABCG2 block: 0; ABCB1 inh: 0; zfTRPN1 agonist: 1; ROMK primary: -8.5*; TRPML3 agonist: 0; ROMK retest: 0.042*

Results for COc1cc(C2C3=C(CC(C)(C)CC3=O)OC(N)=C2[N+](=O)[O-])ccc1O (centres undefined) ?
ABCG2 block: 1; Calb biofilm kill: 18; ABCB1 inh: 1; zfTRPN1 agonist: 2; TRPML3 agonist: 0

What do the screens show for `N/C(=N\OC(=O)c1ccc(Cl)c(Cl)c1)c1ccccn1`?
ABCG2 block: 1; ABCB1 inh: 0; zfTRPN1 agonist: -2; TRPML3 agonist: 1

What do the screens show for `O=C(c1cccc(F)c1)N1CCN(C(=O)c2cc(-c3ccc(Cl)cc3Cl)on2)CC1`?
ABCG2 block: 28; ABCB1 inh: 1; zfTRPN1 agonist: 0; ROMK primary: -4.2*; TRPML3 agonist: -1; ROMK retest: inconclusive

How did CCN1/C(=C/c2ccc3ccccc3[n+]2CC)C=Cc2ccccc21 do in these assays?
ABCG2 block: 9; ABCB1 inh: 1; zfTRPN1 agonist: -1; ROMK primary: -4.7*; TRPML3 agonist: 0; ROMK retest: 0.038*

How did O=S(=O)(c1ccccc1)c1nc(-c2ccco2)oc1N1CCCCCC1 do in these assays?
ABCG2 block: 1; ABCB1 inh: 1; zfTRPN1 agonist: -1; ROMK primary: -2.8*; TRPML3 agonist: 0; ROMK retest: 0.072

What do the screens show for `COCCNC(=O)CN(Cc1cccs1)C(=O)CCC(=O)Nc1nccs1`?
ABCG2 block: 5; Calb biofilm kill: 8; ABCB1 inh: 0; zfTRPN1 agonist: 1; TRPML3 agonist: 0

What do the screens show for `CCOC(=O)N1CCN(C(=O)C(C)N(c2ccc(Oc3ccccc3)cc2)S(C)(=O)=O)CC1` (centres undefined)?
ABCG2 block: 1; ABCB1 inh: 1; zfTRPN1 agonist: 1; ROMK primary: -1.3; TRPML3 agonist: 1

What do the screens show for `Clc1ccc(OCCn2ccnc2)c2ccccc12`?
ABCG2 block: 10; ABCB1 inh: 1; zfTRPN1 agonist: 1; ROMK primary: -3.2*; TRPML3 agonist: 0; ROMK retest: inconclusive

Results for C=CC1CN(CC(=O)OC)S(=O)(=O)c2ccccc21 (centres undefined) ?
Calb biofilm kill: 11; ROMK retest: 0.074

How did CCN(CC)C(=O)CSc1nc2sc(C)c(C)c2c(=O)[nH]1 do in these assays?
ABCG2 block: 5; ABCB1 inh: 0; zfTRPN1 agonist: 1; TRPML3 agonist: 1; ROMK retest: 0.076

What do the screens show for `CS/C(=N\S(=O)(=O)c1ccccc1)c1ccccc1`?
ABCG2 block: 7; Calb biofilm kill: 15; ABCB1 inh: 1; zfTRPN1 agonist: -1; ROMK primary: 0.14; TRPML3 agonist: 1

What do the screens show for `O=C(N1CCN(c2ccccn2)CC1)N1c2ccccc2Sc2ccccc21`?
ABCG2 block: -5; ABCB1 inh: 0; zfTRPN1 agonist: -1; ROMK primary: 3.3*; TRPML3 agonist: -1; ROMK retest: 0.09

How did CC(=O)N1CCN(C(=S)c2cccc([N+](=O)[O-])c2)CC1 do in these assays?
ABCG2 block: 2; Calb biofilm kill: 18; ABCB1 inh: 0; zfTRPN1 agonist: 3; ROMK primary: 0.59; TRPML3 agonist: 1

How did CNC(=O)NNC(=O)c1nc(-c2ccccc2)c(C)o1 do in these assays?
Calb biofilm kill: 13; zfTRPN1 agonist: 3; TRPML3 agonist: 1

How did Clc1ccc2nc3ccccn3c2c1 do in these assays?
ABCG2 block: 6; ABCB1 inh: 0; zfTRPN1 agonist: -1; ROMK primary: 3.6*; TRPML3 agonist: 0; ROMK retest: 0.092

Results for CCN(C(=O)CSc1nnc2nc(C)cc(C)n12)c1ccccc1 ?
ABCG2 block: 0; Calb biofilm kill: 7; ABCB1 inh: 0; zfTRPN1 agonist: 2; ROMK primary: -0.48; TRPML3 agonist: 1

Results for CCCSc1nc2sc3c(c2c(=O)[nH]1)CCN(Cc1ccccc1)C3 ?
ABCG2 block: 18; ABCB1 inh: 0; zfTRPN1 agonist: 3; ROMK primary: -5.4*; TRPML3 agonist: 4; ROMK retest: 0.03*

How did COC(=O)/C=C1\SC(=NC(=O)c2ccc(C)cc2)NC1=O do in these assays?
ABCG2 block: 0; Calb biofilm kill: 8; ABCB1 inh: 0; zfTRPN1 agonist: 0; ROMK primary: -4.1*; TRPML3 agonist: 1; ROMK retest: 0.045*

What do the screens show for `O=C(Oc1cccnc1)c1ccc(Cl)c(Cl)c1`?
ABCG2 block: 7; ABCB1 inh: 1; zfTRPN1 agonist: 0; ROMK primary: -5.4*; TRPML3 agonist: 1; ROMK retest: inconclusive

What do the screens show for `CCc1cccc(NC(=O)c2cc(OC)c(OC)c(OC)c2)c1`?
ABCG2 block: 4; Calb biofilm kill: 2; ABCB1 inh: 1; zfTRPN1 agonist: -1; ROMK primary: 1.3*; TRPML3 agonist: 0; ROMK retest: 0.077

What do the screens show for `O=C(NC1CC1)C1=C[C@@H](C2CC2)C[C@@H](OCc2ccc(CO)cc2)O1`?
Calb biofilm kill: 14

What do the screens show for `Oc1nc(Nc2ccc(F)cc2)sc1/C=C1\C=Nc2ccccc21`?
Calb biofilm kill: 12; zfTRPN1 agonist: -3; ROMK primary: 1.5; TRPML3 agonist: -1
